Data reported in ChEMBL document CHEMBL1155416, “Ethacrynic acid analogues lacking the alpha,beta-unsaturated carbonyl unit--potential anti-metastatic drugs” (2010).
Activity calls are given as the source filed them. No cut-off for these calls is given here.

tested on: not listed separately; test: (§1) Antimigration against human MCF7/AZ cells at 10 to 25 uM after 24 hrs by wound healing assay; assay type: functional
Outline: (§2)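 Confluent MCF-7/AZ monolayers were washed twice with PBS and scratched to leave a gap of about 1500 μm, then imaged. Medium with or without compound was added, at concentrations chosen from the 24 h MTT assay. After 24 h of migration the wound was imaged again and compared with the first image. Migration was expressed as migratory velocity (μm/h).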

Going from `CCC(=O)c1ccc(OCC(=O)O)cc1OC` to `CCC(=O)c1ccc(OCC(=O)O)c(OC)c1`, the “inhibition (INH)” value rises from 29% to 38%.

For `CCC(=O)c1cc(OC)c(OCC(=O)O)c(OC)c1`, the “inhibition (INH)” value was 52%.

tested on: MCF7/AZ; test: as §1; assay type: functional; outline: as §2

For `C=C(CC)C(=O)c1ccc(OCC(=O)O)c(Cl)c1Cl` [ETHACRYNIC ACID], the inhibition was “inactive”.
With `CCC(=O)c1ccc(OCC(=O)O)c(C)c1` the inhibition was “inactive”.
In the case of `CCC(=O)c1ccc(OCC(=O)O)cc1C`, the inhibition is reported as “inactive”.
In the case of `CCC(=O)c1ccc(OCC(=O)O)cc1`, the inhibition is reported as “inactive”.

tested on: not listed separately; test: Cytotoxicity against human MCF7/AZ cells assessed as reduction of cell viability after 24 hrs by MTT assay; assay type: functional
Outline: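 MCF-7/AZ cells were seeded at 1.5 × 10^4 cells/well in medium with 5% FBS and penicillin/streptomycin, then grown 24 h at 37 C under 5% CO2. They were exposed 24 h to eight concentrations (1, 5, 10, 20, 40, 60, 80, 100 μM). Part of the medium was removed before adding MTT, and OD was read. Mean OD came from three independent experiments. OD80/IC20 (20% viability loss) was read from the graphs.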

First: C=C(CC)C(=O)c1ccc(OCC(=O)O)c(Cl)c1Cl [ETHACRYNIC ACID]
Second: CCC(=O)c1ccc(OCC(=O)O)c(C)c1
The IC20 of the first is higher: > 100 µM for the first, 20 µM for the second.

Going from `CCC(=O)c1ccc(OCC(=O)O)cc1C` to `CCC(=O)c1ccc(OCC(=O)O)cc1OC`, the IC20 rises from 10 µM to > 100 µM.

Going from `CCC(=O)c1ccc(OCC(=O)O)cc1` to `CCC(=O)c1ccc(OCC(=O)O)c(OC)c1`, the IC20 rises from 25 µM to > 100 µM.

With `CCC(=O)c1cc(OC)c(OCC(=O)O)c(OC)c1` the IC20 was > 100 µM.
